Test results from ChEMBL document CHEMBL4513216, “Probing the Open Global Health Chemical Diversity Library for Multistage-Active Starting Points for Next-Generation Antimalarials” (ACS Infect Dis, 2020).

Assay: Toxicity liver stage against HepG2, at 10uM
Type: cell-based
Set-up: test concentration 10 uM, cell line HepG2-A16-CD81EGFP
Conditions: human, HepG2-A16-CD81EGFP cells; read-out: INHIBITION
Summary of the method: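 Uninfected HepG2-A16-CD81EGFP cells, 3 × 10^3 per well, 1536-well, plated on prespotted compound at 10 μM final, parasite-free screening media added to match infected plates; puromycin 10 μM positive, DMSO 0.5% negative; run in parallel with 48 h PbLuc assay at 37 °C, 5% CO2; viability by CellTiter-Glo luminescence, normalized to controls.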

Row | SMILES | cytotoxicity at 10 µM [%]
1 | CC(C)(C)c1nc(CN(Cc2cccs2)C2CCS(=O)(=O)C2)cs1 (stereo unspecified) | 16
2 | Cn1cc(C(=O)N[C@@H]2CN(CC3CCOCC3)[C@@H]3CCCO[C@@H]32)cn1 | 6.64
3 | O=C1OCCN1Cc1nc(C2(c3ccc(F)cc3)CCOC2)no1 (stereo unspecified) | -5.22
4 | CCc1nc(C2CCCN2Cc2cnc(C)cn2)no1 (stereo unspecified) | -14.6
5 | CCCOC(=O)N1CCc2cccc(S(=O)(=O)N3CCOCC3)c2C1 | -6.85
6 | CC(=O)Nc1nc(C(=O)NCc2ccc(N3CCOCC3)nc2)cs1 | -14
7 | O=C(Nc1ccccc1)[C@H]1CN2CCC1C[C@@H]2Cn1cc(CO)nn1 (stereo partly specified) | -2.42
8 | O=C(NCCN1CCOCC1)N(CCCO)C1CCCc2ccccc21 (stereo unspecified) | -9.69
9 | O[C@@H]1CN(c2noc(C3CC3)n2)CC[C@H]1c1ccc2ccccc2c1 | 5.11
10 | COCCN1CCN(CC(=O)NC2(C#N)CCCC2)CC1 | 3.5
11 | O=S(=O)(CCNC1CCc2ncnn2C1)c1ccc(Cl)cc1 (stereo unspecified) | -32.2
12 | Cc1oc(-c2ccco2)nc1CC(=O)N1CCC(C(O)C(F)(F)F)CC1 (stereo unspecified) | -5.25
13 | COc1ccc2nnc(CCC(=O)Nc3nc4c(s3)CCCCC4)n2n1 | 4.98
14 | CSC(C)(C)CNC(=O)NCC[S+]([O-])c1ccccc1F (stereo unspecified) | -11.6
15 | CCC(O)CN1CCN(C(=O)c2sccc2C2CC2)CC1 (stereo unspecified) | -14.6
16 | CCC1(CNCc2ncc[nH]2)CCCC1 | -3.09
17 | O=C(C1=CCCC1)N1C[C@H](Oc2cccnc2)[C@H]2OCCC[C@H]21 | -8.42
18 | O=C(CNC(=O)c1ccc(Cl)cc1)Nc1nccs1 | -7.55
19 | COc1ccc(C(O)CNC(=O)Nc2cc(C)nn2C)cc1 (stereo unspecified) | 2.33
20 | O=C1CC2(CCN(Cc3cccnc3)C2)CN1c1cncnc1 (stereo unspecified) | -65.7
21 | Cc1cc(C)n(CC2CCCN2C(=O)c2ccc3c(c2)OCCO3)n1 (stereo unspecified) | 5.43
22 | CC(C)c1nccn1C1CCCN(C(=O)c2ccc3nncn3c2)C1 (stereo unspecified) | -5.53
23 | OCC1(O)CCCN(Cc2ccccc2OCCc2ccccc2)CC1 (stereo unspecified) | -45.4

Row | SMILES | cytotoxicity at 10 µM [%]
24 | CN(Cc1cc(C2CC2)[nH]n1)Cc1cc2ccc(F)cc2[nH]c1=O | 7.84
25 | CC1COCCN1C(=O)c1cccc(OCc2cscn2)c1 (stereo unspecified) | -9.93
26 | O[C@@H]1CN(Cc2ccc(F)c(F)c2)CC[C@H]1NCc1ccccn1 | 3.85
27 | O=C1N(Cc2cccc(Cl)c2)CCC12CCCNC2 (stereo unspecified) | -16.5
28 | CN(CC(=O)NC1(C)CCS(=O)(=O)C1)Cc1ccc(F)c(F)c1 (stereo unspecified) | -1.55
29 | Cc1n[nH]c(C)c1C1COCCN1C(=O)c1ccccc1 (stereo unspecified) | -3.94
30 | CC(C)c1noc(CCCC(=O)N2CCN(C)CC2c2ccccc2)n1 (stereo unspecified) | -2.89
31 | Cc1cnn(CC2CCCN2C(=O)c2ccc(C(N)=O)cn2)c1 (stereo unspecified) | -4.64
32 | CNC(=O)c1noc(Cn2ncc3ccccc3c2=O)n1 | -5.35
33 | COCC(=O)NCc1cc(=O)n2c(n1)CN(C)CCC2 | -103
34 | Cn1cc(C(=O)NC[C@@H]2OC[C@H]3CN(S(C)(=O)=O)CC[C@H]32)cn1 | -9.12
35 | O=C(c1ccc[nH]1)N1CCCn2cnc(COCC3CC3)c2C1 | -73.6
36 | Cc1ccc(-c2nc(CNCCn3cccn3)cs2)o1 | -5.9
37 | CCn1cnnc1CN(C)Cc1c[nH]nc1-c1ccc(F)cc1 | -2.59
38 | CN1CCC(C)(CNC(=O)c2ccc(SCc3cccnc3)cc2)CC1 | 12.4
39 | CN(C)CC1(O)CCCN(C(=O)CCn2cc(Cl)cn2)C1 (stereo unspecified) | -138
40 | O=C(c1c2c(N3CCCC3)ncnc2n2ccccc12)N1CCCC1 | -70.7
41 | CCOCc1nc(-c2ccc(F)cc2Cl)n(C2CCN(C)CC2)n1 | 0.0453
42 | OCCN(CCO)Cc1ccc(Br)c2cccnc12 | 0.14
43 | O=C(C1=CCCC1)N1CC[C@]2(C[C@H](OCc3cccnc3)CO2)C1 | 11.7
44 | Cc1ccc(NC(=O)c2n[nH]c(-n3cnnc3)n2)cc1 | 6.33
45 | COc1cccc(CN(C)C(=O)c2ccc(NC(C)=O)s2)c1OC | 0.23
46 | COc1ccc(-c2c(C(C)C)nn3c(=N)c(C#N)n[nH]c23)cc1 | -12.2

Row | SMILES | cytotoxicity at 10 µM [%]
47 | Oc1cc(C2CCCCN2Cc2cccs2)nc(-c2ccccn2)n1 (stereo unspecified) | 39.1
48 | COc1cccc(-n2c(SCC(=O)O)nnc2-c2cn[nH]c2)c1 | -6.76
49 | Cc1nc(C2CCNCC2)cc(N2CCOc3ccccc3C2)n1 | -2.3
50 | COCC(=O)N1CCC(c2cc(N(C)C)cc(C)n2)CC1 | 8.6
51 | CC(C)=CCS(=O)(=O)Cc1nc(C(C)C)no1 | 10.8
52 | Cc1cccc(NC2CCN(C(=O)Nc3cn[nH]c3)CC2)n1 | -26.7
53 | Fc1ccc(OC2CCN(CCn3cncn3)CC2)cc1 | -5.92
54 | Cc1noc2ncc(C(=O)N3CCCC3c3ccncc3)cc12 (stereo unspecified) | -5.66
55 | Cc1cccc(-c2nccnc2C2CCCN(C)C2)c1C (stereo unspecified) | 5.62
56 | CCN(C)c1cc(CNC(=O)CNC(=O)CC2CCCCC2)ccn1 | 2.34
57 | CC(C)c1nc(CN2CCN(C(C)c3nc(C4CC4)no3)CC2)no1 (stereo unspecified) | 6.54
58 | CCn1cc(CN2CCN(CC(O)c3ccc(C)cc3C)CC2)cn1 (stereo unspecified) | -24.6
59 | c1cncc(OCCNC2Cc3ccccc3C2)c1 | 4.32
60 | CC1CCC(N2CCC(NS(=O)(=O)CCCF)CC2)CC1 (stereo unspecified) | 1.2
61 | CC(OCC1CC1)C(=O)N1CCCN(Cc2cscn2)CC1 (stereo unspecified) | -5.16
62 | CN1CCCC(Cc2cncc(C(=O)N3CCOCC3)c2)C1 (stereo unspecified) | 6.32
63 | CCC(NC(=O)c1nn(C)cc1C(=O)O)c1ccc(C)cc1 (stereo unspecified) | -3.42
64 | CC(=O)c1ccc(-n2c(C)cn(CCS(C)(=O)=O)c2=O)cc1 | 11.5
65 | COc1cc(C(=O)N(C)Cc2nccn2CC(F)(F)F)ccc1C | -4.24
66 | CCC1CCCCN1CCc1ccncc1 (stereo unspecified) | 2.4
67 | Cc1ccc(C(=O)N2CCCC(CNS(=O)(=O)C(C)C)C2)cc1 (stereo unspecified) | -1.42
68 | NC(=O)CCOc1ccc(NC(=O)c2ccccc2OC(F)F)cc1 | 9.62
69 | O=C(c1cc(Cn2ccc3ccccc32)[nH]n1)N1CCCCC1CO (stereo unspecified) | 6.03

Row | SMILES | cytotoxicity at 10 µM [%]
70 | Cc1nn(C)cc1-c1cc(C(F)F)n2nc(CCC(=O)O)nc2n1 | -5.44
71 | Cc1ncsc1-c1nnc(C2CCN(Cc3cccc(Cl)c3)CC2)o1 | -8.19
72 | Cc1nc(C(C)C)sc1CNC(=O)CCCN1CCCCC1 | -13.8
73 | O=C1NC2(CCN(CCc3ccccc3)CC2)CC1c1ccccc1 (stereo unspecified) | -48.6
74 | COc1ccc(C(=O)N(C2CC2)C2CC(=O)NC2=O)cc1 (stereo unspecified) | -10.7
75 | O=C(NC[C@H]1OC[C@@H](NC2COC2)[C@@H]1O)c1ccccc1 | -1.05
76 | CCN1CCN(S(=O)(=O)c2c[nH]c(C(C)C)n2)c2ccccc21 | 4.65
77 | Cn1cc(C(=O)N2CCC(c3ncc[nH]3)CC2)cn1 | -5.42
78 | CC(C)Cc1cc(C(=O)N2CCC(Oc3cccnc3)CC2)n(C)n1 | -0.423
79 | CC(C)OCc1ccc(CNC(=O)NC2(CO)CCCC2)cc1 | -48.9
80 | Cc1nc(-c2ccco2)ccc1C(=O)NCC(=O)N1CCCCC1 | -7.76
81 | CCc1nc(CNC(=O)C2CCC(=O)N(Cc3ccccc3F)C2)no1 (stereo unspecified) | -1.88
82 | Cc1noc(C)c1-c1nc(N(C)CCN(C)C)ncc1-c1cnccn1 | -12.4
83 | O=C(C(CNCc1ccccc1O)c1ccccc1)N1CCOCC1 (stereo unspecified) | -0.138
84 | O=C1CCC(C(=O)N2CCOC(Cc3ccc(F)cc3)C2)=NN1 (stereo unspecified) | -6.26
85 | COc1ccccc1CNC(Cc1cccs1)c1nc(C)c(C)s1 (stereo unspecified) | 3.89
86 | c1cnc(N2CCOCC3(C2)CN(c2nccs2)CCO3)nc1 (stereo unspecified) | -104
87 | O=C(NCC1CC1)C1CSCN1S(=O)(=O)c1cc(F)cc(F)c1 (stereo unspecified) | 6.35
88 | Cc1cccc(C)c1OC1CN(Cc2cnn(C)c2)C1 | 7.97
89 | CC(C)CC(O)C1CCN(Cc2cnc(-c3cccs3)nc2)CC1 (stereo unspecified) | -3.18
90 | O=C(C1CCC1)N1CCCC(c2cccc(-n3ccnc3)n2)C1 (stereo unspecified) | -1.28
91 | COc1ccc(C(CC(=O)NCc2n[nH]c(N)n2)c2ccccc2)cc1 (stereo unspecified) | 7.66
92 | Cc1cc(NC(=O)C(C)Cn2cc(Br)cn2)no1 (stereo unspecified) | -2.04

Row | SMILES | cytotoxicity at 10 µM [%]
93 | O=C(NCc1nc(C2CC2)no1)N1CCOC(c2ccccc2)C1 (stereo unspecified) | -45.2
94 | CC(C)C(=O)N1CCCC12CCCN(C(=O)c1ccno1)C2 (stereo unspecified) | 5.35
95 | CC(Cn1cccn1)C(=O)N1CCCN(Cc2cscn2)CC1 (stereo unspecified) | -13.2
96 | CN(C)c1cc(CNC(=O)c2cnccn2)ccn1 | -17.7
97 | O=C(CC1CCC2(CC1)CCN(Cc1nccs1)CC2)N1CC=CC1 | -4.35
98 | O=C(NCCc1ccc(F)cc1)C1CN(C(=O)Cn2cncn2)C1 | 3.54
99 | CCc1nc(N2CCN(c3ncccc3C#N)CC2)c2cnn(C)c2n1 | 10.8
100 | CS(=O)(=O)c1cc(Cl)cnc1C1CCN(C(=O)C2CCCO2)CC1 (stereo unspecified) | 4.38
101 | COc1ncccc1-c1cc(C(N)=O)ccn1 | 7.81
102 | Cc1nccnc1N1CCC2(CCCN(C3CCOCC3)C2=O)C1 (stereo unspecified) | -8.8
103 | Cc1nc2ccccc2nc1NCc1cccc(OCC2CCCO2)c1 (stereo unspecified) | 44.3
104 | COc1cccc(CN2CCC(CO)(Cc3ccc(Cl)cc3)CC2)c1O | -133
105 | O=C1CCCCCN1CCC(=O)N1CCCC(c2ccn[nH]2)C1 (stereo unspecified) | 9.01
106 | Cc1nc(CNC2CCN(Cc3ccccc3)C2)sc1C (stereo unspecified) | 2.86
107 | CCOc1ccccc1CN(C)C(=O)CN1C(=O)OC[C@@H]1C(C)C | -2.24
108 | c1ccc(-c2noc(C3CCN(CCCn4cncn4)CC3)n2)cc1 | -14.3
109 | CC(C)C(=O)N1CCCN(C(=O)NC2CCc3ccccc3C2)CC1 (stereo unspecified) | -7.33
110 | Cc1ccoc1C(=O)N1C[C@@H](N2CCN(C)CC2)[C@H]2OCCC[C@H]21 | 7.1
111 | Cc1nc(CCCNC(=O)c2coc(CN3CCOCC3)c2)sc1C | -2.11
